Screening data (PubChem BioAssay)
Sampled rows, rich in hits. Any-hit rate of the full collection: about 1.5%.
STAT3 inh-1: IL-6 driven STAT3 reporter inhibitors, primary screen, U3A cells, luciferase, luminescence, MLSCN library | IL-6 STAT3-luciferase reporter; host cell line lacks STAT1 | inhibition, % at 5.5 µM | hit rate 0.89% among 190,000;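 active means inhibition above the mean inhibition across all screened compounds plus 3 SD, cut at about 44% in these data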;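 further: 0% = DMSO only wells and 100% = 100 µM nifuroxazide control wells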
Platelet DG rel: inhibitors of platelet dense granule secretion, primary screen, cell-based, MLPCN, human platelets | hit rate 0.22% among 300,000 | inhibition, %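 (compounds screened at 7.5 µM in platelet-rich plasma)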 | human platelet-rich plasma, SFLLRN dense granule ATP release, luminescence;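 active means mean replicate score, as percent of positive control, at or above 50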
Hep lipid drop: inhibitors of hepatocyte lipid droplet formation, primary screen, imaging, high-throughput imaging, BODIPY stain. hit rate 0.4% among 240,000. AML12 mouse hepatocytes, oleate lipid droplets. inhibition, % at 6.5 µM;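 active means lipid droplet intensity inhibited by at least 50%, with more than 500 cells counted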
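Test system: AML12 hepatocytes (mouse); reagent: oleate loading, 100 µM; dosing: one dose, 6.5 µM compound; incubation: overnight exposure; signal: fluorescence imaging, 20x objective, two fields per well; read-out basis: % inhibition of corrected integrated BODIPY droplet signal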
STAT1 blocker: STAT1 signaling inhibitors, primary screen, cell-based, HTS, luciferase reporter; NIH 3T3 STAT1-luciferase reporter, IFN-gamma, luminescence; inhibition, % at 5.5 µM; hit rate 0.35% among 200,000; AID 920, 2007;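 active means inhibition above a set limit, the mean inhibition across all tested compounds plus 3 SD, cut at about 34% in these data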;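 further: 0% = IFN-gamma with DMSO and 100% = IFN-gamma with 300 µM nifuroxazide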
H9c2 TAG inh: inhibitors of triacylglycerol accumulation, primary screen, cell-based, uHTS, fluorescence, H9c2 | inhibition, % at 12.5 µM | hit rate 0.66% among 230,000 | H9c2 cells, Nile Red lipid (TAG) fluorescence; cells loaded with 200 µM oleic acid | AID 651582, 2012;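 active means pattern-corrected inhibition of lipid staining of at least 50% with the nuclear-stain viability signal not falling by more than 50%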;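 further: 0% = DMSO wells and 100% = triacsin C control wells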
PPC-1+TRAIL kill: compounds killing PPC-1 cancer cells with TRAIL present, primary screen, TRAIL potentiator project, ATPLite luminescence, uHTS. hit rate 0.41% among 220,000. PPC-1 cells + TRAIL, ATPLite viability luminescence. cell killing (% activity), % at 4 µM or 5 µM;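 active means cell killing above 50% in the first pass at 4 µM, then a duplicate retest at 5 µM averaging 50% or more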;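 further: plate controls were cells with TRAIL plus DMSO for no effect and medium-only wells lacking cells for full effect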
STAT3 inh-2: STAT3 reporter inhibitors, retest of hits, confirmation, U3A cells, luciferase, luminescence; IL-6 STAT3 luciferase reporter; cell line lacks STAT1; shares compounds with STAT3 inh-1; inhibition, % at 5.7 µM; hit rate 45% among 1,200;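 active means inhibition above the hit cutoff computed for the primary STAT3 screen, cut at about 44% in these data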;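 further: 0% = IL-6 plus DMSO and 100% = IL-6 plus nifuroxazide control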
NFkB inh STAT3ct: NF-kB reporter inhibitors in human cells, confirmation, counter-screen for STAT3 inhibitor project, cell-based, HEK293T, luciferase, TNF-alpha stimulus | inhibition, % at 5.7 µM | hit rate 36% among 1,200 | AID 1308, 2008 | shares compounds with STAT3 inh-1 | TNF-alpha induced;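 active means inhibition above the mean of solvent-only control wells plus 3 SD, cutoff set per campaign, cut at about 13% in these data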;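 further: 0% = TNF-alpha with DMSO and 100% = TNF-alpha with MG high control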
STAT1 inh STAT3c: STAT1 reporter inhibitors, IFN-gamma induced, confirmation, counter-screen for STAT3 inhibitor project, cell-based, NIH 3T3, luciferase luminescence; shares compounds with STAT3 inh-1; NIH 3T3 STAT1-luciferase reporter; inhibition, % at 5.7 µM; hit rate 27% among 1,200; AID 1317, 2008;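 active means inhibition above the mean plus 3 SD of solvent-only control wells, limit set per screening run, cut at about 16% in these data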;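 further: 0% = DMSO with IFN-gamma and 100% = nifuroxazide control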
PPC-1 tox: cytotoxicity in PPC-1 cells, confirmation, cytotoxicity control for TRAIL apoptosis potentiator project, cell-based, ATP content luminescence | shares compounds with PPC-1+TRAIL kill | hit rate 50% among 1,200 | cytotoxicity, % at 5 µM | PPC-1 viability, ATPlite luminescence, overnight | AID 1447, 2008;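 active means reconfirmed compounds whose average cytotoxicity reaches 50% or more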;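 further: 0% = DMSO-treated cells and 100% = wells holding medium but no cells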
An asterisk follows results filed as active.

For CS(=O)(=O)c1ccc2nc(NC(=O)c3cccs3)sc2c1 the results were STAT3 inh-1 58.6*, Hep lipid drop -8.4, STAT1 blocker 13.0, H9c2 TAG inh -8.7, PPC-1+TRAIL kill 75.2*, STAT3 inh-2 17.3, NFkB inh STAT3ct -7.4, STAT1 inh STAT3c -59.8 and PPC-1 tox 76.1*.
Cc1ccn2cc(-c3ccc4c(c3)NC(=O)CO4)nc2c1 was read as STAT3 inh-1 45.7*, Platelet DG rel -6.3, Hep lipid drop -11.0, STAT1 blocker -18.2, H9c2 TAG inh 15.7, PPC-1+TRAIL kill 46.5, STAT3 inh-2 18.8, NFkB inh STAT3ct -25.1, STAT1 inh STAT3c -75.6 and PPC-1 tox 40.7.
Screening COc1ccccc1C1CC(=O)Oc2ccc(C(C)(C)C)cc21 (stereo unspecified) returned H9c2 TAG inh -5.8.
`Cc1ccc(-c2nc3cc(N)ccc3o2)c(C)c1` gave STAT3 inh-1 40.1, Platelet DG rel 1.7, STAT1 blocker -59.5, H9c2 TAG inh 23.6, PPC-1+TRAIL kill 44.5 and PPC-1 tox 47.8.
Screening Cc1cc(C)cc(OCC(=O)NC2=NCCS2)c1 returned STAT3 inh-1 7.3, Platelet DG rel 2.9, Hep lipid drop 4.8, STAT1 blocker -3.8, H9c2 TAG inh -11.4, PPC-1+TRAIL kill -2.8 and PPC-1 tox 0.4.
`O=C(Nc1nc2ccccc2[nH]1)c1ccc(F)cc1` gave STAT3 inh-1 71.7*, Platelet DG rel 9.8, STAT1 blocker -3.1, PPC-1+TRAIL kill 72.5*, STAT3 inh-2 33.8, NFkB inh STAT3ct -7.1, STAT1 inh STAT3c -73.7 and PPC-1 tox 71.8*.
`Cc1ccc(-c2nc3cc(N)ccc3o2)cc1` gave STAT3 inh-1 59.4*, Platelet DG rel 14.2, Hep lipid drop 9.2, STAT1 blocker -26.9, PPC-1+TRAIL kill 63.4*, STAT3 inh-2 17.0, NFkB inh STAT3ct -15.7, STAT1 inh STAT3c -119.6 and PPC-1 tox 60.8*.
`CCN(CC)C(=O)C1=C(C)NC(=S)NC1c1ccc(C)s1` (stereo unspecified) gave STAT3 inh-1 6.2, Platelet DG rel 1.8, Hep lipid drop -5.2, STAT1 blocker 7.8, H9c2 TAG inh 9.2, PPC-1+TRAIL kill -6.3 and PPC-1 tox -12.8.
`Cc1[nH]n(-c2ccccc2)c(=O)c1N=Nc1cccc([N+](=O)[O-])c1` gave Platelet DG rel -10.5 and H9c2 TAG inh 34.7.
CCOC(=O)c1c(N)sc(C(=O)Nc2ccc3c(c2)OCO3)c1C was read as STAT3 inh-1 85.2*, Platelet DG rel 56.4*, Hep lipid drop -0.1, STAT1 blocker 24.2, H9c2 TAG inh -26.7, PPC-1+TRAIL kill 71.1*, STAT3 inh-2 31.0, NFkB inh STAT3ct 17.4*, STAT1 inh STAT3c -62.1 and PPC-1 tox 76.7*.
Screening COc1cccc(CNc2cccc3cccnc23)c1O returned STAT3 inh-1 -9.2, Platelet DG rel -4.1, Hep lipid drop 0.6, STAT1 blocker 3.9, PPC-1+TRAIL kill -1.9 and PPC-1 tox 9.3.
For N#Cc1c(NC(=O)c2ccccc2)sc2c1CCCCC2 the results were STAT3 inh-1 52.5*, Platelet DG rel 4.9, Hep lipid drop -6.4, STAT1 blocker -20.0, PPC-1+TRAIL kill 35.6, STAT3 inh-2 5.0, NFkB inh STAT3ct -25.3 and STAT1 inh STAT3c -146.9.
`CCOc1ccc2nc(-c3ccccc3)[nH]c2c1` gave STAT3 inh-1 49.5*, Platelet DG rel 1.2, STAT1 blocker -43.3, H9c2 TAG inh 50.3*, PPC-1+TRAIL kill 48.5, STAT3 inh-2 22.2, NFkB inh STAT3ct -17.2, STAT1 inh STAT3c -109.7 and PPC-1 tox 55.6*.
For Cc1ccc(S(=O)(=O)N2CC[C@@H]2C(=O)O)cc1 the results were Platelet DG rel -10.7 and H9c2 TAG inh 7.6.
`O=C(Nc1cccc(O)c1)c1noc2c1CCCCC2` gave STAT3 inh-1 83.1*, Platelet DG rel 63.8*, Hep lipid drop 4.7, STAT1 blocker 9.3, PPC-1+TRAIL kill -2.3, STAT3 inh-2 72.1*, NFkB inh STAT3ct 28.9* and STAT1 inh STAT3c 6.0.
`O=C(N/N=C/c1ccc2c(c1)OCO2)c1ccccn1` gave STAT3 inh-1 55.0*, Platelet DG rel 20.2, STAT1 blocker -0.5, PPC-1+TRAIL kill 58.5*, STAT3 inh-2 12.9, NFkB inh STAT3ct -8.6, STAT1 inh STAT3c -53.6 and PPC-1 tox 59.8*.
O=C(NNC(=O)c1ccncc1)Nc1ccc(N=Nc2ccccc2)cc1 was read as H9c2 TAG inh 7.8.
For O=C(Nc1ccc(Cl)cc1)c1nc[nH]c1C(=O)Nc1ccccc1F the results were H9c2 TAG inh 9.9.
For COc1ccc(-c2csc(NC(=O)CN3C(=O)CCC3=O)n2)cc1 the results were STAT3 inh-1 -1.6, Platelet DG rel 0.1, Hep lipid drop -2.1, STAT1 blocker -13.5, H9c2 TAG inh 15.5 and PPC-1+TRAIL kill 6.5.
For CC(C)c1ccc2oc(-c3ccc(N)cc3)nc2c1 the results were STAT3 inh-1 77.7*, Platelet DG rel 6.4, STAT1 blocker 27.8, PPC-1+TRAIL kill 68.5*, STAT3 inh-2 32.1, NFkB inh STAT3ct 5.1, STAT1 inh STAT3c -88.0 and PPC-1 tox 72.5*.
`CCCc1ccc(-c2cc(C(=O)N/N=C/c3ccc([N+](=O)[O-])o3)c3ccccc3n2)cc1` gave STAT3 inh-1 47.7*, Platelet DG rel 11.4, Hep lipid drop -11.2, STAT1 blocker 24.0, H9c2 TAG inh 23.5, PPC-1+TRAIL kill 76.7*, STAT3 inh-2 8.6, NFkB inh STAT3ct 5.2, STAT1 inh STAT3c -17.4 and PPC-1 tox 76.2*.
COc1ccc(-n2cnnc2SCC(=O)c2cc(C)n(Cc3cccs3)c2C)cc1 was read as STAT3 inh-1 9.4, STAT1 blocker -5.6, H9c2 TAG inh -2.2, PPC-1+TRAIL kill 3.4 and PPC-1 tox 2.1.
Screening Cc1ccc2nc(NC(=O)c3cccs3)sc2c1 returned STAT3 inh-1 70.1*, STAT1 blocker -29.9, H9c2 TAG inh -26.0, PPC-1+TRAIL kill 51.7*, STAT3 inh-2 33.9, NFkB inh STAT3ct -6.8, STAT1 inh STAT3c -128.7 and PPC-1 tox 54.0*.
For CCOC(=O)N1CCN(C(=O)CN(c2ccccc2OC)S(=O)(=O)c2ccc(OC)cc2)CC1 the results were STAT3 inh-1 11.8, Platelet DG rel -46.2, Hep lipid drop 0.2, STAT1 blocker 10.4, H9c2 TAG inh -4.6 and PPC-1+TRAIL kill 0.3.
